# Screening results: PubChem BioAssay, several laboratories
# In the library only some 27% were active in any assay of this set; here they are far more common.
# CYP2C9 inh: blockers of cytochrome P450 2C9 activity – biochemical, luminescence, ADME assay, primary screen. P11712. CYP2C9 Supersomes, luciferin-H conversion. inhibition, % at 5 µM. 96,000 tested, 20% active. AID 777, 2007;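 active = blocking of liver enzyme CYP2C9 beyond about 50% at 5 µM, limit read from the data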
# CYP2C19 activ: human CYP2C19 activators, primary screen, biochemical, luminescence. recombinant CYP2C19, luciferin-H EGE luminescence; stronger effect = higher value; 0 = fully inhibited enzyme, 1 = untreated enzyme. AID 1025, 2008. 96,000 tested, under 10 active. activation factor at 5 µM. Cytochrome P450 2C19 (Homo sapiens), P33261;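 active = activation factor of at least 2 at 5 µM in the primary screen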;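 also: 0 = wells with 2.5 mM tranylcypromine and 1 = vehicle-only wells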
# CYP2C19 inhib: blockers of cytochrome P450 2C19 activity – biochemical, luminescence, ADME assay, primary screen | P33261 | CYP2C19 Supersomes, luciferin-H EGE luminescence, 30 min | inhibition, % at 5 µM | 96,000 tested, 21% active;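 active = CYP2C19 inhibition above a set limit at 5 µM in the primary screen, cut at about 50% in these data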;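 also: plate controls were negative control wells for no effect and 2.5 mM tranylcypromine positive control for full effect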
# Cav3 T inh: Cav3.2 calcium influx blockers – cell-based, Fluo-4 calcium fluorescence, FDSS, MLSMR library, primary screen | Cav3.2-expressing cells; stronger effect = lower value | Voltage-dependent T-type calcium channel subunit alpha-1H (Homo sapiens), O95180 | 100,000 tested, 4% active | B-score at 10 µM;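 active = single-dose well whose peak fluorescence ratio is a statistical outlier from its plate by either plate-standardised score or position-corrected B-score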
# Rev-RRE block: HIV-1 Rev-RRE binding inhibitors, primary screen, biochemical, FRET, protein-RNA interaction. Rev peptide-RRE RNA binding. 97,000 tested, 0.79% active. P05866. inhibition, % at 8 µM;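 active = inhibition above the screen-wide mean plus 3 SD, cut at about 35% in these data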;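 also: 0% = median DMSO wells and 100% = median Neomycin B control wells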
#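 Assay system: Rev peptide and RRE RNA, both fluorescently labelled; times: 5 min preincubation and 15 min binding, 25 °C; detection: FRET, ex 480 nm, em 540 and 671 nm; read-out basis: % inhibition from 671/540 nm acceptor-to-donor ratio, scaled between controls; benchmarks: DMSO low control, neomycin B high control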
# CYP2C9 act: human CYP2C9 activators, primary screen, biochemical, luminescence; Cytochrome P450 2C9 (Homo sapiens), P11712; recombinant CYP2C9, luciferin-H conversion; stronger effect = higher value; factor 1 = untreated enzyme, 0 = blocked; activation factor at 5 µM; 96,000 tested, 1.4% active; AID 1024, 2008;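 active = activation factor of 2 or more for CYP2C9 at a 5 µM dose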;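 also: 0 = sulfaphenazole-blocked wells and 1 = vehicle-only wells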
# Numbers without * were called inactive; · = not tested or not shown.
SMILES,CYP2C9 inh,CYP2C19 activ,CYP2C19 inhib,Cav3 T inh,Rev-RRE block,CYP2C9 act
CCN(CC)S(=O)(=O)c1cccc(NC(=O)C2SC(=Nc3ccc(C)cc3C)C(C(=O)NCC3CCCO3)=C2N)c1 (stereo unspecified),93.1*,0.4,62.2*,-1.54,5.7,0.1
CCCCc1ccc(Nc2ncnc3nc[nH]c23)cc1,42.0,0.5,53.0*,·,12.4,0.6
O=C(Oc1cccc(Oc2ccccc2)c1)N1CCOCC1,-0.3,0.4,62.9*,0.0983,3.3,1
COc1cc(-n2c(=O)c3ccccc3n(Cc3ccccc3)c2=O)cc(OC)c1OC,-18.7,0.4,62.5*,0.401,-0.6,1.2
CCC1=NC(c2ccccc2Cl)N(O)C1(C)C (stereo unspecified),-8.9,1,-4.9,0.304,-1.5,1.1
CCC(=O)N1CCc2cc(S(=O)(=O)N3CCN(c4ccccn4)CC3)ccc21,27.6,0.8,19.0,1.68,8.7,0.7
Cc1ccc(CSCCNC(=O)c2ccc(Cl)c(S(=O)(=O)N3CCOCC3)c2)cc1,81.0*,0.4,61.6*,-7.42*,2.3,0.2
CC(=O)c1sc(-c2c(C)nc3sccn23)nc1C1CCCC1,36.0,0.9,13.7,·,·,0.6
COC(=O)c1ccccc1OCC(=O)NC1CCCCC1,49.0,0.4,64.2*,0.432,3.3,0.5
Fc1ccccc1COc1ccc(/C=N/n2cnnc2)cc1,94.7*,0,97.2*,0.571,5.8,0.1
Cc1ccc(C)c(Cn2nnc3c(=O)[nH]c(C4CCCN(C(=O)C5CCC5)C4)nc32)c1 (stereo unspecified),42.9,0.7,28.0,-0.832,0.3,0.6
Cn1c(=O)c2c(nc(SCc3cccnc3)n2Cc2ccc(F)cc2)n(C)c1=O,40.9,0.7,25.5,-2.48,9.4,0.6
COc1ccc(N2CC(C(=O)NCCCN3CCOCC3)CC2=O)cc1 (stereo unspecified),13.2,1,1.1,-0.0234,4.7,0.9
Cc1ccc(C2C(=O)N(C3CCCC3)CC(=O)N2C2CCCCC2)cc1 (stereo unspecified),21.4,0.8,17.1,-0.0611,5.6,0.8
CCOC(=O)C(C)Oc1ccc(C2NC(=O)NC(C)=C2C(=O)Nc2ccccc2C)cc1 (stereo unspecified),21.2,0.8,20.3,-0.831,6.0,0.8
CCOC(=O)c1c(C)oc2c1c(C=NCC1CCCO1)c(O)c1ccccc12 (stereo unspecified),26.8,0.9,11.4,·,3.9,0.7
CN(C(=O)c1ccccc1Cl)C1CCCCC1,37.4,0.2,75.4*,-1.01,0.3,0.6
CCCOc1ccc(C(=O)NCCCn2ccnc2)cc1,40.8,0.1,90.2*,0.227,7.8,0.6
COCCNC(=O)CN(C(=O)Cn1nnc2ccccc21)c1ccc(C)c(F)c1,·,·,·,0.932,0.8,·
O=C(CSc1nnnn1-c1ccccc1)N1CCCc2ccccc21,57.9*,0.2,79.7*,-1.97,11.1,0.4
COc1ccccc1Nc1nc(-c2sc(NC(=O)C(C)(C)C)nc2C)cs1,40.2,0.9,11.6,0.189,-0.1,0.6
COc1ccc(Cc2nnc(NC(=O)c3ccco3)s2)cc1OC,19.2,1,3.8,1.02,1.9,0.8
COc1cccc(Cn2nnc3c(=O)[nH]c(C4CCCN(C(=O)c5ccccc5Cl)C4)nc32)c1 (stereo unspecified),82.9*,0.6,38.8,0.298,1.3,0.2
CCN(CC)CCC(c1cc(OC)c(OC)c(OC)c1)c1c(OC)cc(OC)c2ccc(=O)oc12 (stereo unspecified),·,·,·,0.986,·,·
COc1cccc(OCCNc2cc(Cl)ccc2[N+](=O)[O-])c1,41.6,0.5,46.1,-0.529,7.2,0.6
CCCCOC(=O)c1cccnc1,·,·,·,0.909,·,·
Cc1cccc(S(=O)(=O)Nc2ccc(C)c3c2OC(C)(C)C3)c1,-110.8,0,97.1*,-3.47,12.4,2.1*
CCN(Cc1ccccc1)S(=O)(=O)c1ccc(S(=O)(=O)N2CCN(C)CC2)cc1,9.2,1,4.8,0.36,4.8,0.9
